Data set [1] deals with Klebsiella pneumoniae. In words: Antibacterial activity against Klebsiella pneumoniae ATCC 13883 after 18 hrs by 2 fold serial dilution method. Format: functional. The method, boiled down:
(§1)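 Overnight cultures in nutrient or Mueller Hinton broth at 37 °C with shaking, diluted 50-fold into fresh MHB and grown 1.5–3 h to mid-log. Inoculum 5×10^5 CFU/mL in 2-fold serial dilutions, final range 32 to 0.015 μg/mL. MIC read visually after 18 h at 37 °C as the lowest concentration with no visible growth.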

The nature of data set [2]: Cytotoxicity against human HepG2 cells after 24 hrs by resazurin assay. To be noted: HepG2 cells. Format: cell-based. For orientation: The colour change of resazurin is a common sign of viable cells or microbes.
In data set [3] the test system is Klebsiella pneumoniae. In words: Antibacterial activity against clinical isolate carbapenem and polymyxin resistant Klebsiella pneumoniae Koprana 100650661:1 after 18 hrs by 2 fold serial dilution method. Format: functional. The method, boiled down:
(§2)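 Polymyxin-resistant clinical isolates were grown overnight at 37 °C in NB or MHB with shaking, diluted 50-fold in MHB and grown 1.5–3 h to mid-log phase. The inoculum was 5×10^5 CFU/mL. Compounds were 2-fold broth serial dilutions, final 32 to 0.015 μg/mL; the polymyxin controls ran 128–0.06 μg/mL. The MIC was the lowest concentration with no visible growth after 18 h at 37 °C.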

For data set [4], the system named is Acinetobacter baumannii. As to the kind of experiment: Antibacterial activity against clinical isolate carbapenem and polymyxin resistant Acinetobacter baumannii Ptyela 100734512:2 after 18 hrs by 2 fold serial dilution method. Format: functional. The method, boiled down:
as §2

In another data set the test system is Staphylococcus aureus. In words: microbe, parasite or virus in culture. As to conditions: ATCC 25923, 18 h.
Data set [5] concerns Klebsiella pneumoniae. As to the kind of experiment: Antibacterial activity against clinical isolate carbapenem and polymyxin resistant Klebsiella pneumoniae 138-16357-20362 after 18 hrs by 2 fold serial dilution method. Format: functional. In short, it runs like this:
as §2

For data set [6], the system named is Acinetobacter baumannii. As to the kind of experiment: Antibacterial activity against Acinetobacter baumannii ATCC 19606 after 18 hrs by 2 fold serial dilution method. Format: functional. The method, boiled down: as §1
The test system of data set [7] is Klebsiella pneumoniae. In words: Antibacterial activity against multidrug resistant Klebsiella pneumoniae ATCC 700603 after 18 hrs by 2 fold serial dilution method. Format: functional. The method, boiled down:
(§3)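 Overnight cultures at 37 °C in nutrient or Mueller Hinton broth with shaking were diluted 50-fold in MHB and grown 1.5–3 h to mid-log phase. The inoculum was 5×10^5 CFU/mL in MHB. Compounds were 2-fold serially diluted, final 32 to 0.015 μg/mL. After 18 h at 37 °C, the MIC was read visually as the lowest concentration with no visible growth.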

For data set [8], the system named is Pseudomonas aeruginosa. As to the kind of experiment: Antibacterial activity against Pseudomonas aeruginosa ATCC 27853 after 18 hrs by 2 fold serial dilution method. Format: functional. In short, it runs like this:
as §1

Data set [9] concerns Pseudomonas aeruginosa. In words: Antibacterial activity against clinical isolate polymyxin resistant Pseudomonas aeruginosa FADDI-PA070 after 18 hrs by 2 fold serial dilution method. Format: functional. In short, it runs like this: as §2
The subject of data set [10] is Pseudomonas aeruginosa. As to the kind of experiment: Antibacterial activity against clinical isolate polymyxin resistant Pseudomonas aeruginosa PA9704 after 18 hrs by 2 fold serial dilution method. Format: functional. In short, it runs like this: as §2
The subject of another data set is Escherichia coli. As to the kind of experiment: Antibacterial activity against Escherichia coli ATCC 25922 after 18 hrs by 2 fold serial dilution method. Format: functional. In short, it runs like this:
as §1

The subject of data set [11] is Klebsiella pneumoniae. In words: Antibacterial activity against Klebsiella pneumoniae ATCC BAA-2146 expressing NDM-1 after 18 hrs by 2 fold serial dilution method. Format: functional. The method, boiled down:
as §3

Where [12] appears, read: Klebsiella pneumoniae, 700603, 18 h.

Converted amounts (≈) assume the structure as drawn. Bridge positions count the residues as written; N and C are the ends. Square brackets hold non-standard residues; d marks the D form. Peptide text beside a SMILES is read from it. * marks the point of attachment. Phe(4-NH2) = Nc1ccc(C[C@H](N)C(=O)O)cc1; dGly(nOct) = CCCCCCCC[C@@H](N)C(=O)O; Octanoyl = CCCCCCCC(=O)*; Dab = NCC[C@H](N)C(=O)O

Broadly, the CC50 is the concentration giving 50% cytotoxicity.

On to `CCCCCCCC(=O)N[C@@H](CCN)C(=O)N[C@H](C(=O)N[C@@H](CCN)C(=O)N[C@H]1CCNC(=O)[C@H]([C@@H](C)O)NC(=O)[C@H](CCN)NC(=O)[C@H](CCN)NC(=O)[C@H](CC(C)C)NC(=O)[C@@H](Cc2ccccc2)NC(=O)[C@H](Cc2ccc(N)cc2)NC1=O)[C@@H](C)O` (Octanoyl-[Dab]T[Dab][Dab][Phe(4-NH2)][dF]L[Dab][Dab]T; lactam 4-C), for which the MIC in the data set on Klebsiella pneumoniae [1] (ATCC 13883, 18 h) was over 32 µg/mL; against Klebsiella pneumoniae [3] (Koprana 100650661:1, 18 h), over 32 µg/mL; with Acinetobacter baumannii [4] (Ptyela 100734512:2, 18 h), over 32 µg/mL; in the data set on Staphylococcus aureus it was over 32 µg/mL; with Klebsiella pneumoniae [5] (138-16357-20362, 18 h) it was over 32 µg/mL; with Acinetobacter baumannii [6] (ATCC 19606, 18 h), over 32 µg/mL. Moreover, the MIC in the data set with Klebsiella pneumoniae [7] (setting [12]) is over 32 µg/mL; in the data set on Pseudomonas aeruginosa [8] (ATCC 27853, 18 h), over 32 µg/mL; in the data set with Pseudomonas aeruginosa [9] (FADDI-PA070, 18 h), over 32 µg/mL; in the data set on Pseudomonas aeruginosa [10] (PA9704, 18 h), over 32 µg/mL; with Escherichia coli (ATCC 25922, 18 h), over 32 µg/mL. The same molecule displayed a CC50 at 24 h in data set [2] of over 300 µM.

Turning to GENTAMICIN, the MIC against Klebsiella pneumoniae [1] is 0.25 µg/mL; against Klebsiella pneumoniae [3], over 32 µg/mL; in the data set on Acinetobacter baumannii [4], over 32 µg/mL; in the data set with Klebsiella pneumoniae [5], 1 µg/mL; against Acinetobacter baumannii [6], 32 µg/mL; in the data set on Klebsiella pneumoniae [7], 8 µg/mL. For the same molecule, the MIC was 1 µg/mL against Pseudomonas aeruginosa [8]; over 32 µg/mL in the data set on Klebsiella pneumoniae [11]; 32 µg/mL against Pseudomonas aeruginosa [9]; over 32 µg/mL with Pseudomonas aeruginosa [10]; 0.25 µg/mL in the data set on Escherichia coli.

For the molecule `CCCCCCCC(=O)N[C@@H](CCN)C(=O)N[C@H](C(=O)N[C@@H](CCN)C(=O)N[C@H]1CCNC(=O)[C@H]([C@@H](C)O)NC(=O)[C@H](CCN)NC(=O)[C@H](CCCNC(=N)N)NC(=O)[C@H](CC(C)C)NC(=O)[C@@H](Cc2ccccc2)NC(=O)[C@H](CCN)NC1=O)[C@@H](C)O`, the MIC is 4 µg/mL (≈ 3.21 µM) against Klebsiella pneumoniae [1] (ATCC 13883, 18 h); over 32 µg/mL against Klebsiella pneumoniae [3] (Koprana 100650661:1, 18 h); 32 µg/mL (≈ 25.7 µM) in the data set on Acinetobacter baumannii [4] (Ptyela 100734512:2, 18 h); over 32 µg/mL against Staphylococcus aureus; over 32 µg/mL with Klebsiella pneumoniae [5] (138-16357-20362, 18 h); 0.5 µg/mL (≈ 0.401 µM) against Acinetobacter baumannii [6] (ATCC 19606, 18 h). For the same molecule, the MIC against Klebsiella pneumoniae [7] (setting [12]) was 0.5 µg/mL (≈ 0.401 µM); against Pseudomonas aeruginosa [8] (ATCC 27853, 18 h), 1 µg/mL (≈ 0.803 µM); in the data set on Klebsiella pneumoniae [11] (ATCC BAA-2146, 18 h), 0.5 µg/mL (≈ 0.401 µM); with Pseudomonas aeruginosa [9] (FADDI-PA070, 18 h) it was 32 µg/mL (≈ 25.7 µM); with Pseudomonas aeruginosa [10] (PA9704, 18 h), over 32 µg/mL; with Escherichia coli (ATCC 25922, 18 h), 0.25 µg/mL (≈ 0.201 µM).

In the case of `CN[C@@H](CC(C)C)C(=O)N[C@H]1C(=O)N[C@@H](CC(N)=O)C(=O)N[C@H]2C(=O)N[C@H]3C(=O)N[C@H](C(=O)N[C@@H](C(=O)O)c4cc(O)cc(O)c4-c4cc3ccc4O)[C@H](O)c3ccc(c(Cl)c3)Oc3cc2cc(c3O[C@H]2O[C@@H](CO)[C@H](O)[C@@H](O)[C@@H]2O[C@@H]2C[C@@](C)(N)[C@@H](O)[C@@H](C)O2)Oc2ccc(cc2Cl)[C@H]1O`, the CC50 at 24 h in [2] was over 300 µM.

`CCCCCCCC(=O)N[C@@H](CCN)C(=O)N[C@H](C(=O)N[C@@H](CCN)C(=O)N[C@H]1CCNC(=O)[C@H]([C@@H](C)O)NC(=O)[C@H](CCN)NC(=O)[C@H](CCNC(=O)[C@@H](N)CCCNC(=N)N)NC(=O)[C@H](CC(C)C)NC(=O)[C@@H](Cc2ccccc2)NC(=O)[C@H](CCN)NC1=O)[C@@H](C)O`: the MIC in the data set on Klebsiella pneumoniae [1] (ATCC 13883, 18 h) was 4 µg/mL (≈ 2.97 µM); in the data set with Klebsiella pneumoniae [3] (Koprana 100650661:1, 18 h) it was over 32 µg/mL; with Acinetobacter baumannii [4] (Ptyela 100734512:2, 18 h) it was over 32 µg/mL; against Staphylococcus aureus, over 32 µg/mL; against Klebsiella pneumoniae [5] (138-16357-20362, 18 h), over 32 µg/mL; in the data set with Acinetobacter baumannii [6] (ATCC 19606, 18 h) it was 4 µg/mL (≈ 2.97 µM). Besides, the MIC against Klebsiella pneumoniae [7] (setting [12]) was 0.5 µg/mL (≈ 0.372 µM); with Pseudomonas aeruginosa [8] (ATCC 27853, 18 h), 2 µg/mL (≈ 1.49 µM); against Klebsiella pneumoniae [11] (ATCC BAA-2146, 18 h), 1 µg/mL (≈ 0.743 µM); in the data set on Pseudomonas aeruginosa [9] (FADDI-PA070, 18 h), over 32 µg/mL; with Pseudomonas aeruginosa [10] (PA9704, 18 h), over 32 µg/mL; against Escherichia coli (ATCC 25922, 18 h) it was 0.5 µg/mL (≈ 0.372 µM).

Consider `CCCCCCCC[C@H]1NC(=O)[C@H](CCN)NC(=O)[C@@H](NC(=O)[C@H](CCN)NC(=O)[C@@H](NC(=O)[C@H](CCN)NC(=O)CCCCCCC)[C@@H](C)O)CCNC(=O)[C@H]([C@@H](C)O)NC(=O)[C@H](CCN)NC(=O)[C@H](CCN)NC(=O)[C@H](CC(C)C)NC1=O` (Octanoyl-[Dab]T[Dab][Dab][Dab][dGly(nOct)]L[Dab][Dab]T; lactam 4-C), for which the MIC in the data set on Klebsiella pneumoniae [1] (ATCC 13883, 18 h) is 1 µg/mL (≈ 0.825 µM); against Acinetobacter baumannii [6] (ATCC 19606, 18 h) it was 1 µg/mL (≈ 0.825 µM); in the data set with Pseudomonas aeruginosa [8] (ATCC 27853, 18 h), 4 µg/mL (≈ 3.3 µM).
